The values below come from ChEMBL document CHEMBL4706650, “Discovery of a Novel and Brain-Penetrant O-GlcNAcase Inhibitor via Virtual Screening, Structure-Based Analysis, and Rational Lead Optimization” (J Med Chem, 2021).

Data set [1] concerns the target T1, Protein O-GlcNAcase (Homo sapiens, UniProt O60502).
T1 sequence (O60502 whole entry): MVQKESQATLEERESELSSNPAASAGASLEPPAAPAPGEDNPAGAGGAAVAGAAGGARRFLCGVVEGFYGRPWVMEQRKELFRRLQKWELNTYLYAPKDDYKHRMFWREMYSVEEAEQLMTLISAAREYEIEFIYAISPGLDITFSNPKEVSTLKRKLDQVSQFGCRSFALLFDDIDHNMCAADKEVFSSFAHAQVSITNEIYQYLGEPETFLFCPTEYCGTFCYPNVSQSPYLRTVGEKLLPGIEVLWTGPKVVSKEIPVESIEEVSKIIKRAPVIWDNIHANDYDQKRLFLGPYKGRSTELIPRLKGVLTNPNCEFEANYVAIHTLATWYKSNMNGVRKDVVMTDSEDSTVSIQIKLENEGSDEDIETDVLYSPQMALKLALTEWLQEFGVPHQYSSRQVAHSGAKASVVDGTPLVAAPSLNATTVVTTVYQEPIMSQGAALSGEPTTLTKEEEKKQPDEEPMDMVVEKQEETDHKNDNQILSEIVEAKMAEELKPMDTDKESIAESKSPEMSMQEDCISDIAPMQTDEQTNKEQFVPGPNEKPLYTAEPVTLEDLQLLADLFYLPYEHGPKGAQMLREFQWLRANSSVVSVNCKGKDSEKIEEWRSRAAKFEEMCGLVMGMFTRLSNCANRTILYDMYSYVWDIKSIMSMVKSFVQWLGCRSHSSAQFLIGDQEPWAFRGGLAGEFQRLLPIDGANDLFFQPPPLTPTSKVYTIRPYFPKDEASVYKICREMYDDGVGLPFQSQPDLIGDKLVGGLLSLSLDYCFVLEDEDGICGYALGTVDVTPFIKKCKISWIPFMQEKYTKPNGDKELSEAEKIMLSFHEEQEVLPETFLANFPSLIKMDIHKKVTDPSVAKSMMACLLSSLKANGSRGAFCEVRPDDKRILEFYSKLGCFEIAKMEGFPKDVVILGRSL
In words: Inhibition of full-length human OGA expressed in Expi293 (HEK293) cells using 4-methylumbelliferyl-N-acetyl-beta-D-glucosaminide dihydrate as fluorogenic substrate preincubated with enzyme followed by substrate addition and measured every 5 mins for 60 mins by fluorescence based analysis. In a few lines:
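Human OGA, FLAG-tagged full length from transfected Expi293 cells, purified by anti-FLAG agarose and gel filtration, 1 nM. Buffer 50 mM NaH2PO4, 100 mM NaCl, 0.01% BSA, 0.01% Tween 20, 1 mM DTT, pH 7.4; 2 mM substrate added to start after compound, RT. Ex 355/em 460 nm; 0% control enzyme+DMSO, 100% no enzyme; IC50 by variable-slope sigmoidal fit.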

Data set [2] addresses T2, Protein O-GlcNAcase (Homo sapiens) (UniProt O60502).
T2 sequence (whole entry): T1 sequence (O60502 whole entry)
Kind of data set: Competitive inhibition of full-length human OGA expressed in Expi293 (HEK293) cells assessed as increase in Km of substrate using varying concentrations of 4-methylumbelliferyl-N-acetyl-beta-D-glucosaminide dihydrate as fluorogenic substrate at 0.48 to 60 nM measured for 60 mins by fluorescence based analysis. The settings on record: dose 0.48-60 nM. In a few lines:
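Full-length human OGA (FLAG-purified, gel filtration) at 1 nM final, in 50 mM NaH2PO4, 100 mM NaCl, 0.01% BSA, 0.01% Tween 20, 1 mM DTT, pH 7.4. Substrate serially diluted 2-fold from 2 mM at several inhibitor levels. Fluorescence read over 60 min (ex 355/em 460 nm); Vmax and Km from Michaelis–Menten nonlinear fit.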

Data set [3] concerns the target T2, Protein O-GlcNAcase (Homo sapiens). Kind of data set: Inhibition of full-length human OGA expressed in Expi293 (HEK293) cells using 4-methylumbelliferyl-N-acetyl-beta-D-glucosaminide dihydrate as fluorogenic substrate at 10 uM preincubated with enzyme followed by substrate addition and measured every 5 mins for 60 mins by fluorescence based analysis.
The species named for a further data set is Homo sapiens. In words: Inhibition of human placental beta-hexosaminidase using 4-methylumbelliferyl-N-acetyl-beta-D-glucosaminide dihydrate as fluorogenic substrate at 10 uM preincubated with enzyme followed by substrate addition and measured every 5 mins for 60 mins by fluorescence based analysis. Type of data set: tissue-based. The following applies: Placenta.

Data set [4] deals with T1, Protein O-GlcNAcase. In words: Inhibition of OGA in human SH-SY5Y cells assessed as increase in O-GIcNAcylated protein levels incubated for 48 hrs by in-cell Western assay. The format is cell-based. The gist of the method: (§1)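 SH-SY5Y cells seeded ~1.8 × 10⁴/well on poly-D-lysine, compound for 48 h at 37 °C. Methanol fixation, 0.1% Triton X-100 permeabilization, blocking, then Alexa Fluor 700-labelled anti-O-GlcNAc RL2 (1:500, 60 min RT). Infrared imaging of integrated fluorescence, normalized to DMSO (100%) and medium (0%); EC50 as curve inflection point, Emax as maximal % increase.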

Data set [5] concerns the target T2, Protein O-GlcNAcase (Homo sapiens). Kind of data set: Inhibition of OGA in human SH-SY5Y cells assessed as increase in O-GIcNAcylated protein levels incubated for 48 hrs by in-cell Western assay relative to control. The format is cell-based. In a few lines:
as §1

Data set [6] can be described thus: Inhibition of human placental beta-hexosaminidase using 4-methylumbelliferyl-N-acetyl-beta-D-glucosaminide dihydrate as fluorogenic substrate preincubated with enzyme followed by substrate addition and measured every 5 mins for 60 mins by fluorescence based analysis. The format is tissue-based, Placenta. The gist of the method:
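Placental β-hexosaminidase at 10 μunits/mL in 50 mM NaH2PO4, 100 mM NaCl, 0.01% BSA, 0.01% Tween 20, 1 mM DTT, pH 7.4. Compound added before 2 mM substrate, room temperature. Fluorescence ex 355/em 460 nm; inhibition versus enzyme+DMSO (0%) and no-enzyme (100%) wells; IC50 from variable-slope sigmoidal regression.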

Data set [7] is described as follows: Drug level in C57BL/6J mouse plasma at 30 mg/kg, po after 0.5 hrs by LC/MS-MS analysis. Type of data set: ADME, organism-based. The gist of the method: (§2)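 Suspension in 0.5% (w/v) methylcellulose dosed orally at 30 mg/kg to C57Bl/6J mice (n = 3). Blood and brain taken at 0.5 and 1 h; plasma by centrifugation, brain homogenized in saline. Acetonitrile deproteinization with internal standard, supernatant diluted in 0.2% formic acid/10 mM ammonium formate (pH 3), LC/MS/MS quantitation.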

The nature of data set [8]: Drug level in C57BL/6J mouse plasma at 30 mg/kg, po after 1 hrs by LC/MS-MS analysis. Type of data set: ADME, organism-based. The gist of the method:
as §2

Data set [9] in a line: Drug level in C57BL/6J mouse brain at 30 mg/kg, po after 0.5 hrs by LC/MS-MS analysis. Type of data set: ADME, organism-based. The following applies: read-out: Drug uptake. In a few lines:
as §2

Data set [10] can be described thus: Drug level in C57BL/6J mouse brain at 30 mg/kg, po after 1 hrs by LC/MS-MS analysis. The format is ADME, organism-based. The settings on record: read-out: Drug uptake. The gist of the method:
as §2

Data set [11] can be described thus: Unbound brain-to-plasma concentration ratio in C57BL/6J mouse at 30 mg/kg, po after 0.5 hrs by equilibrium dialysis. The following applies: read-out: K(p,uu,brain). The format is ADME, organism-based. In a few lines:
(§3)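 Oral dose of 30 mg/kg in 0.5% methylcellulose to C57Bl/6J mice (n = 3); plasma and brain levels at 0.5 and 1 h by LC/MS/MS. Unbound fractions in plasma and brain by equilibrium dialysis; Kp,uu = (fu,brain × Cbrain)/(fu,plasma × Cplasma).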
(Equilibrium dialysis compares concentrations on both sides of a semipermeable membrane.)

Data set [12] can be described thus: Unbound brain-to-plasma concentration ratio in C57BL/6J mouse at 30 mg/kg, po after 1 hrs by equilibrium dialysis. Type of data set: ADME, organism-based. The settings on record: read-out: K(p,uu,brain). The gist of the method:
as §3

A short description of data set [13]: Unbound drug level in C57BL/6J mouse plasma at 30 mg/kg, po by equilibrium dialysis method. Type of data set: ADME, organism-based. The gist of the method: (§4)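 Unbound fraction in mouse plasma and brain determined by equilibrium dialysis, with the fractions used to correct total plasma and brain levels after a 30 mg/kg oral dose in 0.5% methylcellulose.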

Data set [14] can be described thus: Unbound drug level in C57BL/6J mouse brain at 30 mg/kg, po by equilibrium dialysis method. Type of data set: ADME, organism-based. The gist of the method: as §4

Active and inactive are the calls of the source. No cut-off for these calls is given here.

The molecule `COC1CCN(c2ccnc(NCCc3ccccc3)n2)CC1` registered an IC50 against Protein O-GlcNAcase [1] of 970 nM.
Regarding `CC1CCN(c2ccnc(NCCc3ccccc3)n2)CC1`, 24 nM corresponded to half-maximal inhibition against Protein O-GlcNAcase [1] (IC50). Further, the inhibition result in data set [2] is “Active”.
In turn, `CC1CCN(c2ccnc(NCCc3cccnc3)n2)CC1` yielded an IC50 on Protein O-GlcNAcase [1] of 31 nM.
On the same count and under the same terms, in the case of `c1ccc(CCNc2nccc(N3CCOCC3)n2)cc1` it was 4700 nM; in that of `OC1CCN(c2ccnc(NCCc3ccccc3)n2)CC1`, > 10000 nM; in that of `CC1CCN(c2ccnc(NCc3cccnc3)n2)CC1`, 18 nM.
`CC1CCN(c2ccnc(NC(C)CN3CCN(C)CC3)n2)CC1` (centres undefined): the inhibition in data set [3] was > 50%. Moreover, the IC50 on Protein O-GlcNAcase [1] is 41 nM. Further, the inhibition entry in the data set listed under Homo sapiens is “inactive”.
Regarding `CC1CCN(c2ccnc(NCCc3ccccn3)n2)CC1`, on Protein O-GlcNAcase [1], the IC50 turned out to be 360 nM.
Consider `CC1CCN(c2ccnc(NCc3cn(C)cn3)n2)CC1` [TP-040], for which the IC50 against Protein O-GlcNAcase [1] was 46 nM; in data set [6] it was > 10000 nM. The EC50 on Protein O-GlcNAcase [4] turned out to be 450 nM. Also, the Emax in data set [5] turned out to be 143%. The concentration at 0.5 h in [7] was 2800 ng/mL; in [9] it was 2700 ng/g. The concentration at 1 h in data set [8] was 1900 ng/mL; in data set [10], 2600 ng/g. In addition, in data set [11], the Kp uu at 0.5 h stood at 0.25. Moreover, the Kp uu at 1 h in [12] came to 0.36. In addition, the fraction unbound in data set [13] was found to be 0.53; in data set [14], 0.14.
As for `CN1CCN(c2ccnc(NCCc3ccccc3)n2)CC1` [TP-040n], the IC50 against Protein O-GlcNAcase [1] is > 10000 nM.

As a reminder, the IC50 is the midpoint of a concentration-inhibition curve. The term inhibition denotes the change of the read-out against control, counted positive when it falls. What is called EC50 is the concentration giving half of the maximal effect. What is called Emax is the maximal effect, on the per cent scale that the assay sets. What is called fraction unbound is free concentration divided by total concentration. A low value points to little free substance.
